Measurements as given in ChEMBL document CHEMBL1144815, “Diphenidol-related diamines as novel muscarinic M4 receptor antagonists” (Bioorg Med Chem Lett, 2008).
Where a name gives a salt, the structure may show the parent alone. Active and inactive are the calls of the source. The rule behind the calls is not given here.

Columns and labels:
[1] = target: T1, Muscarinic acetylcholine receptor M1 (Homo sapiens, UniProt P11229); test: Displacement of [3H]N-methylscopolamine from human muscarinic M1 receptor expressed in CHO-K1 cells; format: cell-based
T1 sequence (P11229 whole entry): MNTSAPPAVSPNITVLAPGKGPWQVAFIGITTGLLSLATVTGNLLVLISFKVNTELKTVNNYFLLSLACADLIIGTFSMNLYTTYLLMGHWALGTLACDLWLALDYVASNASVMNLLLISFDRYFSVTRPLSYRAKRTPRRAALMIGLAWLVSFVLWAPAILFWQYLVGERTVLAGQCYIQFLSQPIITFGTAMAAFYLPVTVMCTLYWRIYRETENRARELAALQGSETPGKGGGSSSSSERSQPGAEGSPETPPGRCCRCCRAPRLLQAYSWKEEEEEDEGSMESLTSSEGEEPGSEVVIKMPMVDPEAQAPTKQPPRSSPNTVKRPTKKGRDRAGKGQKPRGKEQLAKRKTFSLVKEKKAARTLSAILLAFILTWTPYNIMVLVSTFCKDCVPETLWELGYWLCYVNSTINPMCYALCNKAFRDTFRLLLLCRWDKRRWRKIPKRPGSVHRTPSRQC

[2] = target: T2, Muscarinic acetylcholine receptor M5 (Homo sapiens, UniProt P08912); test: Displacement of [3H]N-methylscopolamine from human muscarinic M5 receptor expressed in CHO-K1 cells; format: cell-based
T2 sequence (P08912 whole entry): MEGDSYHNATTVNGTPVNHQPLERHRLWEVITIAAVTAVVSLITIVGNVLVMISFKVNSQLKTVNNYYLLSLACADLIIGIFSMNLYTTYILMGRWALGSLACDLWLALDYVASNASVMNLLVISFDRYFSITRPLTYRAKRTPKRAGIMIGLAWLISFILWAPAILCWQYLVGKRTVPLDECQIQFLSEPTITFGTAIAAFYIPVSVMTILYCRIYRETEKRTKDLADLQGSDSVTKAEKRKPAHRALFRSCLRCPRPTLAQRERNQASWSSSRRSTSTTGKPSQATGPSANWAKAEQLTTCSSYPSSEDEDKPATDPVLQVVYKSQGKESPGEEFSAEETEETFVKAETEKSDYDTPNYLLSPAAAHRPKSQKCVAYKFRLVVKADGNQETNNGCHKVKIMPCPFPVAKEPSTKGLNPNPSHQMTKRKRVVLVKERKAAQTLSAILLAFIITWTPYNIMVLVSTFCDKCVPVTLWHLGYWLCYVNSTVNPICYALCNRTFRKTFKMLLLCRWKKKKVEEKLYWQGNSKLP
Method in brief: (§1)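 Binding was measured in CHO-K1 stable transfectants expressing the human receptor subtype. Labelled ligand was [³H]-N-methylscopolamine chloride. Values are the mean of three experiments performed in triplicate.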

[3] = target: T3, Muscarinic acetylcholine receptor M4 (Homo sapiens, UniProt P08173); test: Displacement of [3H]N-methylscopolamine from human muscarinic M4 receptor expressed in CHO-K1 cells; format: cell-based; method in brief: as §1
T3 sequence (P08173 whole entry): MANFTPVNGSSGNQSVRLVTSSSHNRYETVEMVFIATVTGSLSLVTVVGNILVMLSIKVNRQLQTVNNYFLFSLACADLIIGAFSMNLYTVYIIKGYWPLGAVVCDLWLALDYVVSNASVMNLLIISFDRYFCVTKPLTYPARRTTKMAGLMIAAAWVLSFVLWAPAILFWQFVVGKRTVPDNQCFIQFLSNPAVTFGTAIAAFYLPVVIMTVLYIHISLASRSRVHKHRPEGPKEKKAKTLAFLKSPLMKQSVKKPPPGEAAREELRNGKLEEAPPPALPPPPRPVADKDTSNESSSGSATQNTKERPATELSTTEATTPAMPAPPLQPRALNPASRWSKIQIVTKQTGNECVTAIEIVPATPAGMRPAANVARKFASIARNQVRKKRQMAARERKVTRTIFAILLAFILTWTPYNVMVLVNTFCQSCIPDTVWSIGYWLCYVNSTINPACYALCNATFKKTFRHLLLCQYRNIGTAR

[4] = target: T4, Muscarinic acetylcholine receptor M2 (Homo sapiens, UniProt P08172); test: Displacement of [3H]N-methylscopolamine from human muscarinic M2 receptor expressed in CHO-K1 cells; format: cell-based; method in brief: as §1
T4 sequence (P08172 whole entry): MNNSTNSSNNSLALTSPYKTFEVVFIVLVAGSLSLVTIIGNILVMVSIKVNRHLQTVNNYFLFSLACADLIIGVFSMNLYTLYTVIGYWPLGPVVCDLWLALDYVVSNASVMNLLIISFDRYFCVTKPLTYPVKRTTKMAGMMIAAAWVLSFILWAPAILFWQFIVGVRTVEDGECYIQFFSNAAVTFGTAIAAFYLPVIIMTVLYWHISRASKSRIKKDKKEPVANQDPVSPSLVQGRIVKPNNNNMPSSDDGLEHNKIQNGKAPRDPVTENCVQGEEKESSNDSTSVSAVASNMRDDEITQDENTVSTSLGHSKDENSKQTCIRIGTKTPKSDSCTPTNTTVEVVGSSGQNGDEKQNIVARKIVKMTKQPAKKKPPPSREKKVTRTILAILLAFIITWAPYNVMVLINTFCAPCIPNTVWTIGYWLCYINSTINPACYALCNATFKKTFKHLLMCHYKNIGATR

[5] = target: T5, Muscarinic acetylcholine receptor M3 (Homo sapiens, UniProt P20309); test: Displacement of [3H]N-methylscopolamine from human muscarinic M3 receptor expressed in CHO-K1 cells; format: cell-based
Target sequence in this assay (P20309 whole entry): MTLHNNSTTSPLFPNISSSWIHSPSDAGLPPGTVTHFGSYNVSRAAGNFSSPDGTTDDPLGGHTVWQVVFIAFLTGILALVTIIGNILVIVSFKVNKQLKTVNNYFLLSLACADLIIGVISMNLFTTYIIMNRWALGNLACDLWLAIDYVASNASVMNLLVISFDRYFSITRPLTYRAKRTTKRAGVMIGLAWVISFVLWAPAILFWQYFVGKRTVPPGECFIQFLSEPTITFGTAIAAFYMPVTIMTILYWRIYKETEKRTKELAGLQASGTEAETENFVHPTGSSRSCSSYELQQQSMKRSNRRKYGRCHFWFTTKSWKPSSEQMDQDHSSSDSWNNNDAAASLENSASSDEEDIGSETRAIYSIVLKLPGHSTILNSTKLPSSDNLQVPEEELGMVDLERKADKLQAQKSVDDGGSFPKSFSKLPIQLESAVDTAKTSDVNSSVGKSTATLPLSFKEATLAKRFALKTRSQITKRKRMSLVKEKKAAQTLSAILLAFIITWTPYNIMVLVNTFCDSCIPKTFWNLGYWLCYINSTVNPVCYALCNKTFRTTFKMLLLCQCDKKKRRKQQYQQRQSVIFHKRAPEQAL

[6] = target: T3, Muscarinic acetylcholine receptor M4; test: Antagonist activity at human muscarinic M4 receptor expressed in CHO cells assessed as blockade of carbachol-induced inhibition of forskolin-stimulated cAMP accumulation; format: functional, cell-based
[7] = target: T6, Muscarinic acetylcholine receptor M1 (Homo sapiens) (UniProt P11229); test: Antagonist activity at human muscarinic M1 receptor expressed in CHO cells assessed as inhibition of carbachol-induced Eu-GTP binding; format: cell-based
T6 sequence (whole entry): T1 sequence (P11229 whole entry)
Method in brief: (§2)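 Membranes from CHO-K1 cells stably expressing the human receptor subtype. Agonist was carbachol, and the read-out was carbachol-stimulated binding of the non-hydrolysable analogue Eu-GTP to Gα subunits. pKb was estimated functionally by concentration-ratio analysis. Values are the mean of three experiments run in triplicate.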

[8] = target: T6, Muscarinic acetylcholine receptor M1 (Homo sapiens); test: Antagonist activity at human muscarinic M1 receptor expressed in CHO cells assessed as inhibition of basal Eu-GTP binding; format: cell-based
[9] = target: T5, Muscarinic acetylcholine receptor M3; test: Antagonist activity at human muscarinic M3 receptor expressed in CHO cells assessed as inhibition of basal Eu-GTP binding; format: cell-based
Target sequence in this assay (P20309 whole entry, looked up): as the sequence (P20309 whole entry) above

[10] = target: T7, Muscarinic acetylcholine receptor M4 (Homo sapiens) (UniProt P08173); test: Antagonist activity at human muscarinic M4 receptor expressed in CHO cells assessed as inhibition of carbachol-induced Eu-GTP binding; format: cell-based; method in brief: as §2
T7 sequence (whole entry): T3 sequence (P08173 whole entry)

[11] = target: T8, Muscarinic acetylcholine receptor M2 (Homo sapiens) (UniProt P08172); test: Antagonist activity at human muscarinic M2 receptor expressed in CHO cells assessed as inhibition of carbachol-induced Eu-GTP binding; format: cell-based; method in brief: as §2
T8 sequence (whole entry): T4 sequence (P08172 whole entry)

[12] = target: T7, Muscarinic acetylcholine receptor M4 (Homo sapiens); test: Antagonist activity at human muscarinic M4 receptor expressed in CHO cells assessed as inhibition of basal Eu-GTP binding; format: cell-based
[13] = target: T9, Muscarinic acetylcholine receptor M5 (Homo sapiens) (UniProt P08912); test: Antagonist activity at human muscarinic M5 receptor expressed in CHO cells assessed as inhibition of basal Eu-GTP binding; format: cell-based
T9 sequence (whole entry): T2 sequence (P08912 whole entry)

[14] = target: T5, Muscarinic acetylcholine receptor M3; test: Antagonist activity at human muscarinic M3 receptor expressed in CHO cells assessed as inhibition of carbachol-induced Eu-GTP binding; format: cell-based; method in brief: as §2
Target sequence in this assay (P20309 whole entry, looked up): as the sequence (P20309 whole entry) above

[15] = target: T9, Muscarinic acetylcholine receptor M5 (Homo sapiens); test: Antagonist activity at human muscarinic M5 receptor expressed in CHO cells assessed as inhibition of carbachol-induced Eu-GTP binding; format: cell-based; method in brief: as §2
[16] = target: T8, Muscarinic acetylcholine receptor M2 (Homo sapiens); test: Antagonist activity at human muscarinic M2 receptor expressed in CHO cells assessed as inhibition of basal Eu-GTP binding; format: cell-based

Compound	Ki [1] [µM]	Ki [2] [µM]	Ki [3] [µM]	Ki [4] [µM]	Ki [5] [µM]	EC50 [6] [µM]	pKb [7]	Activity [8]	Activity [9]	pKb [10]	pKb [11]	Activity [12]	Activity [13]	pKb [14]	pKb [15]	Activity [16]	IC50 [6] [µM]
CN(CCCC(O)(c1ccccc1)c1ccccc1)CCN(C)CCCC(O)(c1ccccc1)c1ccccc1	245	229	162	214	380	–	–	–	–	–	–	–	–	–	–	–	–
C[N+]1(C)CCC(C2CC[N+](C)(CCCC(O)(c3ccccc3)c3ccccc3)CC2)CC1 (stereo unspecified)	8.32	25.7	2.69	4.37	3.63	–	–	–	–	–	–	–	–	–	–	–	–
OC(CCCN1CCC(C2CCN(CCCC(O)(c3ccccc3)c3ccccc3)CC2)CC1)(c1ccccc1)c1ccccc1	0.794	0.776	0.0741	0.871	0.724	0.138	5.92	inactive	inactive	7.21	5.82	inactive	inactive	6.14	6.4	inactive	–
OC(CCCN1CCN(c2ccccc2)CC1)(c1ccccc1)c1ccccc1	363	123	100	457	70.8	–	–	–	–	–	–	–	–	–	–	–	–
OC(CCCN1CCNCC1)(c1ccccc1)c1ccccc1	0.603	1.41	1.17	7.24	0.661	–	–	–	–	–	–	–	–	–	–	–	–
C[N+]1(CCCC(O)(c2ccccc2)c2ccccc2)CCN(c2ccccc2)CC1	17.4	6.92	22.9	25.7	7.59	–	–	–	–	–	–	–	–	–	–	–	–
C[N+]1(CCCC(O)(c2ccccc2)c2ccccc2)CCC(C2CC[N+](C)(CCCC(O)(c3ccccc3)c3ccccc3)CC2)CC1 (stereo unspecified)	0.603	0.589	0.0126	0.363	0.372	0.067	6.04	inactive	inactive	7.83	6.1	inactive	inactive	6.25	6.02	inactive	0.067
OC(CCCN1CCN(CCCC(O)(c2ccccc2)c2ccccc2)CC1)(c1ccccc1)c1ccccc1	851	23.4	22.4	178	87.1	–	–	–	–	–	–	–	–	–	–	–	–
CN1CCC(C2CCN(CCCC(O)(c3ccccc3)c3ccccc3)CC2)CC1	5.75	2.88	1.17	3.98	5.25	–	–	–	–	–	–	–	–	–	–	–	–
CN1CCN(CCCC(O)(c2ccccc2)c2ccccc2)CC1	7.76	13.5	9.77	35.5	7.41	–	–	–	–	–	–	–	–	–	–	–	–
C[N+]1(CCCC(O)(c2ccccc2)c2ccccc2)CCCCC1	0.2	0.708	0.288	0.275	0.275	–	–	–	–	–	–	–	–	–	–	–	–
C[N+]1(C)CCN(CCCC(O)(c2ccccc2)c2ccccc2)CC1	2.95	9.55	4.79	23.4	4.07	–	–	–	–	–	–	–	–	–	–	–	–
C[N+](C)(CCCC(O)(c1ccccc1)c1ccccc1)CCC[N+](C)(C)CCCC(O)(c1ccccc1)c1ccccc1	7.24	7.59	11.2	12	12.3	–	–	–	–	–	–	–	–	–	–	–	–
C[N+](C)(CCCC(O)(c1ccccc1)c1ccccc1)CC[N+](C)(C)CCCC(O)(c1ccccc1)c1ccccc1	26.3	18.2	11.2	47.9	43.7	–	–	–	–	–	–	–	–	–	–	–	–
C[N+]1(CCCC(O)(c2ccccc2)c2ccccc2)CCN(CCCC(O)(c2ccccc2)c2ccccc2)CC1	7.08	1.55	1.23	2.29	5.5	–	–	–	–	–	–	–	–	–	–	–	–
CN(CCCN(C)CCCC(O)(c1ccccc1)c1ccccc1)CCCC(O)(c1ccccc1)c1ccccc1	1.35	0.832	0.617	5.5	1.74	–	–	–	–	–	–	–	–	–	–	–	–
OC(CCCN1CCCCC1)(c1ccccc1)c1ccccc1 [DIPHENIDOL HYDROCHLORIDE]	–	1.29	0.912	2.82	–	–	–	–	–	–	–	–	–	–	–	–	–
